# In article PMC12243159 (RSC Medicinal Chemistry, 2025):
# Entries after “also recorded” stand apart in the source; their conditions may differ. Read-outs that look alike come from different tables or passages of the source.
# How the values were obtained:
# [1] = system: non-small cell lung carcinoma A549; experiment: cell proliferation, CCK-8 assay, A549; format: cell-based; conditions: A549 cells, 72 hours, hypoxic conditions
# [2] = system: pancreatic epithelioid carcinoma PANC-1; experiment: cell proliferation, CCK-8 assay, PANC-1; format: cell-based; conditions: PANC-1 cells, 72 hours, hypoxic conditions
# hCA II [3] = biological target: T1, hCA II (Homo sapiens, UniProt P00918); conditions: read-out: KI hCA II; stopped-flow hydration assay; values marked *; cited from earlier work
# MDA-MB-231 cells = experiment: cell proliferation assay, cell counting by flow cytometry; format: cell-based, human; conditions: MDA-MB-231, 72 hours, hypoxic conditions
# Method in brief: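 MDA-MB-231 cells were grown in DMEM with 10% FBS, 1% penicillin/streptomycin and 1% glutamine, kept at low passage, and held under hypoxia (1% O₂, 5% CO₂). Cells were seeded at 10.000 per well and treated in 1% FBS with increasing compound concentrations for 72 h at 37 °C. They were then detached with trypsin/2 mM EDTA and counted by flow cytometry. Counts are given as % of untreated control (mean ± SEM) with IC₅₀.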
# hCA VI = hCA VI (Homo sapiens, UniProt P23280); experiment: stopped-flow CO2 hydration assay, hCA VI; format: biochemical
# hCA VI, sequence (P23280 18-308): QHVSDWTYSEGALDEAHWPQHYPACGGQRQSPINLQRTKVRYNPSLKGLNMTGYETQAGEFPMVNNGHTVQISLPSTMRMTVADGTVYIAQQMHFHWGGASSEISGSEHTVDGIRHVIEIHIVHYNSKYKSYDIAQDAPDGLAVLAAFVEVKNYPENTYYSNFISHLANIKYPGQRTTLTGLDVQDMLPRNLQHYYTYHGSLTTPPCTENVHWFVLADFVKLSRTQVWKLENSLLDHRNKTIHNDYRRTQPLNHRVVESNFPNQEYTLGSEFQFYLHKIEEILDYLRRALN
# hCA IX = hCA IX (Homo sapiens, UniProt Q16790); experiment: stopped-flow CO2 hydration assay, hCA IX; format: biochemical; conditions: for SI I/IX: ratio of KI hCA I to KI hCA IX; for SI II/IX: ratio of KI hCA II to KI hCA IX
# hCA I = hCA I (Homo sapiens, UniProt P00915); experiment: stopped-flow CO2 hydration assay, hCA I; format: biochemical
# hCA I, sequence (P00915 whole entry): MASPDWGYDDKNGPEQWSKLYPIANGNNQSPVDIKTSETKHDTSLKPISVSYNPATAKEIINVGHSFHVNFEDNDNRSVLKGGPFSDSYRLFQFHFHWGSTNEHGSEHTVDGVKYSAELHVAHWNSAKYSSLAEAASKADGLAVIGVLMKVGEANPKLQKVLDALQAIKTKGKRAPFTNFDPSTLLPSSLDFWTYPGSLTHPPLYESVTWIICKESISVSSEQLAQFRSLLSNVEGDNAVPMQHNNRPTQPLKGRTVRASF
# Method in brief: (§1)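 Recombinant in-house enzyme, preincubated 15 min at room temperature with inhibitor. Inhibitor stock was 0.1 mM in water, diluted down to 0.01 nM. CO₂ (1.7–17 mM) hydration was followed by stopped-flow with 0.2 mM phenol red at 557 nm, in 20 mM HEPES pH 7.5 with 20 mM Na₂SO₄, over 10–100 s. Initial rates came from six traces and were corrected for the uncatalysed rate. Ki was obtained by non-linear least squares, mean of ≥3 measurements.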
# hCA II [4] = biological target: T1, hCA II; experiment: stopped-flow CO2 hydration assay, hCA II; format: biochemical
# Method in brief: as §1
# hCA XII = hCA XII (Homo sapiens, UniProt O43570); experiment: stopped-flow CO2 hydration assay, hCA XII; format: biochemical; conditions: for SI I/XII: ratio of KI hCA I to KI hCA XII
# hCA XII, sequence (O43570 25-354): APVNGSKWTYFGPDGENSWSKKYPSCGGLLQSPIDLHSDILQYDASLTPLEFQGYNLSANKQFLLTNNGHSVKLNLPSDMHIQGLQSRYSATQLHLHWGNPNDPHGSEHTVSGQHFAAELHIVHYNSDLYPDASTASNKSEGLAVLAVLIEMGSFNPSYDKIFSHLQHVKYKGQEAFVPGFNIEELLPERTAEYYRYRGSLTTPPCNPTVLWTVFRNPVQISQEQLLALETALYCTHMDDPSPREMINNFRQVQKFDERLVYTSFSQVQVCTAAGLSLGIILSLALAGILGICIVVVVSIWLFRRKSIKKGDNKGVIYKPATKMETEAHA
Ki (hCA VI) [nM],Ki (hCA IX) [nM],SI I/IX (hCA IX),SI II/IX (hCA IX),Ki (hCA I) [nM],Ki (hCA II [4]) [nM],SI I/XII (hCA XII),"Ki (hCA XII; KI hCA XII, stopped-flow hydration assay) [nM]",SI II/XII (hCA XII; ratio of KI hCA II to KI hCA XII),Structure (SMILES),antiproliferative effect [1],antiproliferative effect [2],Ki (hCA II [3]) [nM],anti-proliferative effect (MDA-MB-231 cells)
,,,,,,,,,NS(=O)(=O)c1ccc(NC(=O)Nc2ccc(F)cc2)cc1 [SLC-0111],ineffective,ineffective,,
453,,,,,,,,,"C#Cc1cccc(Nc2ncnc3cc(OCCOC)c(OCCOC)cc23)c1 [ERL, erlotinib]",displayed an antiproliferative effect,displayed an antiproliferative effect,3980,mild reduction of cell proliferation; also recorded: low efficacy
505,25.7,9.73,0.47,250,12.1,43.86,,,"Cc1cn([C@H]2C[C@H](N=[N+]=[N-])[C@@H](CO)O2)c(=O)[nH]c1=O [AZT, azidothymidine, reference compound]",,,684,
,4930,8.79,1.97,43300,9710,28.4,1520,6.38,"COCCOc1cc2ncnc(Nc3cccc(-c4cn(CCOCCOCCOCCOCCOCCNC(=S)Nc5ccc(S(N)(=O)=O)cc5)nn4)c3)c2cc1OCCOC [compound 14b, 4-(3-(17-(4-(3-((6,7-Bis(2-methoxyethoxy)quinazolin-4-yl)amino)phenyl)-1H-1,2,3-triazol-1-yl)-3,6,9,12,15-pentaoxaheptadecyl)thioureido)benzenesulfonamide]",,,,
